Published values collected from several papers.
Protocols differ between the studies behind these lines.
Target: Proto-oncogene tyrosine-protein kinase Src (SRC, Homo sapiens, UniProt P12931)

Cn1cc(-c2cc(F)cc(N3CCn4c(cc5c4CCCC5)C3=O)c2CO)cc(Nc2ccc(N3CCN(C4COC4)CC3)cn2)c1=O
inhibition (enzyme activity, inhibitor; 0.1 µM): 13%

O=C1c2c(O)cc(O)cc2OC(c2ccc(O)c(O)c2)C1O (stereo not drawn)
inhibition (enzyme activity, inhibitor; 80 µM): 53%

C#Cc1n[nH]c2c(-c3cn(C(C)c4ccccn4)c(=O)[nH]c3=O)cc(F)cc12 (stereo not drawn)
inhibition (enzyme activity, inhibitor; 1 µM): 9.4%

COc1ncccc1-c1cnn2ccc(N3CCN(C(=O)OC(C)C)CC3)nc12
remaining binding (binding, competition with immobilised ligand; 1 µM): 100%

CC(C)(C)c1cc(C=C(C#N)C#N)cc(Br)c1O
remaining activity (enzyme activity, inhibitor; 0.5 µM): 87.4%

C[C@H](C(=O)N[C@H]1COc2ccccc2[C@@H]1S(C)(=O)=O)c1ccc(F)cc1
inhibition (enzyme activity, inhibitor; 10 µM): -5%

Nc1ncc(-c2nc(N3CCOCC3)nc(N3CCOCC3)n2)c(C(F)F)n1
remaining binding (binding, competition with immobilised ligand; 10 µM): 57%

Cn1cc(-c2cccc(N3CCc4c(sc5c4CC(C)(C)C5)C3=O)c2CO)cc(Nc2ccncn2)c1=O
inhibition (enzyme activity, inhibitor; 1 µM): 39%

c1ccc(C(NCCNC(c2ccccc2)c2ccccc2)c2ccccc2)cc1
inhibition (enzyme activity, inhibitor; 10 µM): -24%

Cc1nn(C)cc1-c1nc2c(N3CCN(Cc4ccc(Cl)cc4)CC3)c(Cl)cnc2[nH]1
remaining binding (binding, competition with immobilised ligand; 1 µM): 100%

Cn1cncc1[C@](O)(COc1ccc(C#N)cc1-c1ccc(OC(F)(F)F)cc1)c1ccc(C#N)cc1
remaining binding (cell-free assay, competition with immobilised ligand; 1 µM): 81%

O=c1[nH]c2ccccc2n1C1CCN(Cc2ccc(-c3[nH]c4cc5ncnc5cc4nc3-c3ccccc3)cc2)CC1
remaining signal (cell-free assay; 0.5 µM): 103%
